≈ marks a conversion by molar mass, not a printed value. One block for each compound: values may come before it.
Legend:
[1] = In vitro release study from IVR segments with release modelling; format: physicochemical
HIV-1IIIB = assay: Cytopathic effects; format: cell-based
HIV-1ZA/97/009 = assay: Anti-HIV assay in fresh human PBMCs; format: cell-based
HIV-1RF = assay: Inhibition of cell to cell virus transmission assay; format: cell-based
[2] = Determination of aqueous solubility; format: physicochemical; settings: DDI water, 37°C
How it was run: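 Saturated solution of test compound in 18 MΩ DDI water, shaken at 250 rpm at 37°C. Aliquots at time zero, 24 h and 48 h were filtered through 0.2 µm nylon and stored at −80°C before analysis.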

[3] = Chemical stability of the analogues in aqueous solution at pH 4.0 and 5.0; format: physicochemical
How it was run: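 Test compound prepared as 50 µM stock solutions in 10 mM acetate buffer (pH 4.0 and 5.0) and held at 40°C/75% RH. Aliquots were taken at 0, 1, 2 and 4 weeks; time-zero samples (n=3) were stored at −80°C. Drug content was measured by HPLC with norethindrone internal standard (LOQ 18.0 pmol). k = −2.303 × slope of a linear regression of log concentration vs time (first order).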

- diffusivity ([1]; IQP-0528 single agent IVR): 3.9 ± 0.4 × 10^−10 cm^2/s
- release of IQP-0528 relative to SAMT-10 by mass ([1]; combination IVR): ~3.5 times
- diffusivity ([1]; combination IVR, in presence of 8% SAMT-10): 2.8 ± 0.8 × 10^−10 cm^2/s
- decrease of diffusivity in the presence of 8% SAMT-10 ([1]; combination vs single agent IVR): 27%
- cumulative release ([1]; from combination IVR, 30 days, scaled to full IVR): 86 ± 13 mg/IVR
- EC50 (HIV-1IIIB; Human immunodeficiency virus 1, CEM-SS): 2 nM
- EC50 (HIV-1ZA/97/009; Human immunodeficiency virus 1, PBMC, in Homo sapiens): 6 nM
- EC50 (HIV-1RF; Human immunodeficiency virus 1): 6 nM
Structure (SMILES): Cc1cc(C)cc(C(=O)c2c(C(C)C)c(=O)[nH]c(=O)n2CC2CC2)c1 [IQP-0528, 1-cyclopropylmethyl-6-(3,5-dimethyl-benzoyl)-5-isopropyl-1H-pyrimidine-2,4-dione]
- EC95 (HIV-1IIIB; CEM-SS/HIV-1IIIB): 8 nM
- EC95 (HIV-1ZA/97/009; PBMCs/HIV-1ZA/97/009): 19 nM
- EC95 (HIV-1RF; HIV-1RF Cell to Cell Transmission): 85 nM

Structure (SMILES): NC(=O)CCNC(=O)c1ccccc1SC(=O)c1ccccc1 [SAMT-08]
- water solubility [2]: 2377.6 ± 27.8 µM (≈ 781 µg/mL)
- concentration remaining in aqueous solution ([3]; pH 4.0, 40°C/75% RH, 0 weeks): 46.5 ± 0.1 µM
- concentration remaining in aqueous solution ([3]; pH 4.0, 40°C/75% RH, 1 week): 40.9 ± 0.1 µM
- concentration remaining in aqueous solution ([3]; pH 4.0, 40°C/75% RH, 2 weeks): 35.1 ± 0.5 µM
- concentration remaining in aqueous solution ([3]; pH 4.0, 40°C/75% RH, 4 weeks, ND = Not Detected): 26.8 ± 0.2 µM
- Degradation rate constant (k) ([3]; pH 4.0, first order): 2.3 10^−7 sec^−1
- concentration remaining in aqueous solution ([3]; pH 5.0, 40°C/75% RH, 0 weeks): 68.6 ± 0.2 µM
- concentration remaining in aqueous solution ([3]; pH 5.0, 40°C/75% RH, 1 week): 57.3 ± 0.6 µM
- concentration remaining in aqueous solution ([3]; pH 5.0, 40°C/75% RH, 2 weeks): 49.0 ± 1.8 µM
- concentration remaining in aqueous solution ([3]; pH 5.0, 40°C/75% RH, 4 weeks, ND = Not Detected): 36 ± 1.43 µM
- Degradation rate constant (k) ([3]; pH 5.0, first order): 2.3 10^−7 sec^−1
